This is an account of results in ChEMBL document CHEMBL4699631, “Antimalarial and anti-inflammatory activities of new chloroquine and primaquine hybrids: Targeting the blockade of malaria parasite transmission” (Bioorg Med Chem, 2020).

pIC50: −log10 of the molar value.

Data set [1] has as its system Plasmodium gallinaceum. The experiment in a line: Antimalarial activity against Plasmodium gallinaceum vectored in Aedes fluviatilis infected in chicken assessed as reduction in mosquito infection at 50 mg/kg, po measured after 4 hrs by Giemsa staining based microscopic analysis relative to control. It counts as functional. In a few lines:
(§1)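 One-day-old chickens infected intramuscularly with P. gallinaceum-infected erythrocytes; parasitemia and gametocytemia followed by daily Giemsa-stained smears. Chickens with rising parasitemia below 10% fed to starved (12 h) female Ae. fluviatilis (kept 28 °C, 80% humidity) at 0 h (control) and 4 h after dosing (test compound 25–50 mg/kg; PQ 15 mg/kg). Oocyst counts and mosquito infection rates compared with nontreated groups.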

A short description of data set [2]: Cytotoxicity against monkey BGM cells assessed as reduction in cell viability incubated for 24 hrs by neutral red dye based assay. The following applies: chlorocebus aethiops, read-out: MDL50. A digest of the protocol:
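BGM monkey kidney cells grown in RPMI 1640 with 10% heat-inactivated fetal serum and gentamicin, 5% CO2, 37 °C. Cells allowed to adhere for 24 h, then exposed to compounds at 1000–1 μg/mL for 24 h. Neutral red uptake for 3 h, formaldehyde/CaCl2 fix, alcohol-acetic acid elution, absorbance at 540 nm. Viability taken as percent of untreated cells after background subtraction. MLD50 derived from this.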

The test system of data set [3] is Plasmodium gallinaceum. The experiment in a line: Antimalarial activity against Plasmodium gallinaceum vectored in Aedes fluviatilis infected in chicken assessed as reduction in parasite growth at 50 mg/kg, po measured immediately by Giemsa staining based microscopic analysis relative to control. In kind it is functional. Also on record: scale not given: the % may be the effect or the level left. The following applies: time 0 hrs. A digest of the protocol:
as §1

Data set [4] in a line: Cytotoxicty against mouse J774.A1 cells assessed as cell viability at 100 uM incubated for 24 hrs by resazurin dye based assay (reference value: 100 %). To be noted: read-out: Activity. A digest of the protocol: (§2)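 J774A.1 macrophages grown in DMEM with 10% FBS and 0.1% gentamycin, seeded at 1×10^5 cells/well. Exposed to compounds at 0, 12.5, 25, 50 or 100 μM for 24 h. Resazurin (10 μg/ml) added for 3 h, then fluorescence read. Run in triplicate. Viability given as percent of 0.2% DMSO-treated cells.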

A short description of data set [5]: Cytotoxicty against mouse J774.A1 cells assessed as cell viability at 50 uM incubated for 24 hrs by resazurin dye based assay (reference value: 100 %). The following applies: read-out: Activity. A digest of the protocol: as §2
Data set [6] has as its system Plasmodium gallinaceum. Description: Antimalarial activity against Plasmodium gallinaceum vectored in Aedes fluviatilis infected in chicken assessed as reduction in parasite growth at 25 mg/kg, po measured immediately by Giemsa staining based microscopic analysis relative to control. In kind it is functional. Also on record: scale not given: the % may be the effect or the level left. The following applies: time 0 hrs. A digest of the protocol:
as §1

Data set [7] relates to Plasmodium gallinaceum. The experiment in a line: Antimalarial activity against Plasmodium gallinaceum vectored in Aedes fluviatilis infected in chicken assessed as reduction in gametocyte stage at 25 mg/kg, po measured immediately by Giemsa staining based microscopic analysis relative to control. Also on record: scale not given: the % may be the effect or the level left. The following applies: time 0 hrs. It counts as functional. A digest of the protocol:
as §1

Data set [8] in a line: Selectivity index, ratio of MDL50 for monkey BGM cells to IC50 for Plasmodium falciparum CQR (W2 clone) infected in human Erythrocyte. In kind it is toxicity. A digest of the protocol:
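SI calculated as MLD50 in BGM cells (neutral red, 24 h) divided by IC50 against P. falciparum W2 (SYBR, 48 h).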

Data set [9] relates to Plasmodium gallinaceum. Description: Antimalarial activity against Plasmodium gallinaceum vectored in Aedes fluviatilis infected in chicken assessed as reduction in gametocyte stage at 50 mg/kg, po measured immediately by Giemsa staining based microscopic analysis relative to control. In kind it is functional. Also on record: scale not given: the % may be the effect or the level left. To be noted: time 0 hrs. In a few lines:
as §1

Data set [10] has as its system Plasmodium gallinaceum. The experiment in a line: Antimalarial activity against Plasmodium gallinaceum vectored in Aedes fluviatilis infected in chicken assessed as reduction in oocyst number at 25 mg/kg, po measured after 4 hrs by Giemsa staining based microscopic analysis relative to control. In kind it is functional. Also on record: scale not given: the % may be the effect or the level left. A digest of the protocol:
as §1

The next data set has as its system Plasmodium falciparum. The experiment in a line: Antimalarial activity against Plasmodium falciparum CQR (W2 clone) infected in human erythrocyte assessed as reduction in parasite growth incubated for 48 hrs by SYBR assay. It counts as functional, organism-based. In a few lines: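 W2 parasites cultured in A+ human erythrocytes in RPMI 1640 with ALBUMAX II, candle jar, 37 °C. Rings synchronized with sorbitol, then exposed to serial dilutions at 0.5% parasitemia and 2% hematocrit for 48 h at 37 °C. Lysis buffer with SYBR Safe, 30 min in the dark, fluorescence read at ex 485 nm. IC50 from sigmoid curve fit against drug-free control.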

The subject of data set [11] is J774.A1. Description: Inhibition of LPS-induced TNFalpha production in mouse J774.A1 cells incubated for 24 hrs by ELISA. The following applies: dose microM 0.5-25, time 24.0 hrs. It counts as functional, cell-based. A digest of the protocol: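 J774A.1 cells seeded at 2×10^6 cells/well. Pretreated with vehicle, dexamethasone 1 μM, or compounds at 0.5–25 μM. Stimulated with LPS 100 ng/ml for 24 h. Supernatants stored at −20 °C, then TNFα measured by sandwich ELISA in pg/mL. Triplicate, mean ± SEM.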
A general note: An ELISA detects its analyte on a solid surface through an enzyme-linked reagent.

Data set [12] has as its system J774.A1. The experiment in a line: Inhibition of LPS-induced NO production in mouse J774.A1 cells incubated for 24 hrs by Griess reagent based assay. It counts as functional, cell-based. The following applies: dose microM 0.5-25, time 24.0 hrs. A digest of the protocol: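 Compounds made as 10 mM DMSO stocks and diluted in medium. J774A.1 cells pre-incubated with compounds at 25 μM for screening, or 0.5–25 μM for dose-response, with dexamethasone 1 μM or 0.2% DMSO as controls. Stimulated with LPS 37.5 ng/ml plus IFNγ 25 U/ml for 24 h at 37 °C, 5% CO2. Supernatant nitrite measured by Griess at 540 nm. Triplicate, mean ± SEM.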
Background: Nitrite, measured by Griess reagent, commonly stands in for NO production.

Data set [13] can be described thus: Cytotoxicty against mouse J774.A1 cells assessed as cell viability at 12.5 uM incubated for 24 hrs by resazurin dye based assay (reference value: 100 %). The following applies: read-out: Activity. In a few lines:
as §2
For orientation: The colour change of resazurin is a common sign of viable cells or microbes.

The subject of data set [14] is Plasmodium gallinaceum. The experiment in a line: Antimalarial activity against Plasmodium gallinaceum vectored in Aedes fluviatilis infected in chicken assessed as reduction in oocyst number at 25 mg/kg, po measured immediately by Giemsa staining based microscopic analysis. It counts as functional. To be noted: time 0 hrs. A digest of the protocol:
as §1

Data set [15] is described as follows: Cytotoxicty against mouse J774.A1 cells assessed as cell viability at 25 uM incubated for 24 hrs by resazurin dye based assay (reference value: 100 %). The following applies: read-out: Activity. A digest of the protocol:
as §2

Data set [16] relates to Plasmodium gallinaceum. Description: Antimalarial activity against Plasmodium gallinaceum vectored in Aedes fluviatilis infected in chicken assessed as reduction in oocyst number at 50 mg/kg, po measured after 4 hrs by Giemsa staining based microscopic analysis relative to control. Also on record: scale not given: the % may be the effect or the level left. It counts as functional. In a few lines: as §1

Data set [17] has as its system Plasmodium gallinaceum. Description: Antimalarial activity against Plasmodium gallinaceum vectored in Aedes fluviatilis infected in chicken assessed as reduction in oocyst number at 50 mg/kg, po measured immediately by Giemsa staining based microscopic analysis. In kind it is functional. The following applies: time 0 hrs. A digest of the protocol: as §1
Data set [18] concerns Plasmodium gallinaceum. The experiment in a line: Antimalarial activity against Plasmodium gallinaceum vectored in Aedes fluviatilis infected in chicken assessed as reduction in mosquito infection at 25 mg/kg, po measured immediately by Giemsa staining based microscopic analysis relative to control. To be noted: time 0 hrs. Further details: scale not given: the % may be the effect or the level left. It counts as functional. In a few lines: as §1

Data set [19] relates to Plasmodium gallinaceum. Description: Antimalarial activity against Plasmodium gallinaceum vectored in Aedes fluviatilis infected in chicken assessed as reduction in mosquito infection at 25 mg/kg, po measured after 4 hrs by Giemsa staining based microscopic analysis relative to control. It counts as functional. A digest of the protocol:
as §1

For data set [20], the system named is Plasmodium gallinaceum. Description: Antimalarial activity against Plasmodium gallinaceum vectored in Aedes fluviatilis infected in chicken assessed as reduction in mosquito infection at 50 mg/kg, po measured immediately by Giemsa staining based microscopic analysis relative to control. In kind it is functional. Further details: scale not given: the % may be the effect or the level left. To be noted: time 0 hrs. A digest of the protocol: as §1

The test system of data set [21] is Plasmodium gallinaceum. The experiment in a line: Antimalarial activity against Plasmodium gallinaceum vectored in Aedes fluviatilis infected in chicken assessed as reduction in oocyst number at 15 mg/kg, po measured immediately by Giemsa staining based microscopic analysis. It counts as functional. The following applies: time 0 hrs. A digest of the protocol:
as §1

The subject of data set [22] is Plasmodium gallinaceum. Description: Antimalarial activity against Plasmodium gallinaceum vectored in Aedes fluviatilis infected in chicken assessed as reduction in oocyst number at 15 mg/kg, po measured after 4 hrs by Giemsa staining based microscopic analysis relative to control. It counts as functional. Further details: scale not given: the % may be the effect or the level left. In a few lines: as §1

Data set [23] has as its system Plasmodium gallinaceum. Description: Antimalarial activity against Plasmodium gallinaceum vectored in Aedes fluviatilis infected in chicken assessed as reduction in parasite growth at 15 mg/kg, po measured immediately by Giemsa staining based microscopic analysis relative to control. In kind it is functional. To be noted: time 0 hrs. Also on record: scale not given: the % may be the effect or the level left. A digest of the protocol: as §1

Data set [24] deals with Plasmodium gallinaceum. Description: Antimalarial activity against Plasmodium gallinaceum vectored in Aedes fluviatilis infected in chicken assessed as reduction in mosquito infection at 15 mg/kg, po measured immediately by Giemsa staining based microscopic analysis relative to control. To be noted: time 0 hrs. It counts as functional. Also on record: scale not given: the % may be the effect or the level left. A digest of the protocol:
as §1

Data set [25] deals with Plasmodium gallinaceum. Description: Antimalarial activity against Plasmodium gallinaceum vectored in Aedes fluviatilis infected in chicken assessed as reduction in gametocyte stage at 15 mg/kg, po measured immediately by Giemsa staining based microscopic analysis relative to control. It counts as functional. Also on record: scale not given: the % may be the effect or the level left. To be noted: time 0 hrs. A digest of the protocol: as §1

The test system of data set [26] is Plasmodium gallinaceum. Description: Antimalarial activity against Plasmodium gallinaceum vectored in Aedes fluviatilis infected in chicken assessed as reduction in mosquito infection at 15 mg/kg, po measured after 4 hrs by Giemsa staining based microscopic analysis relative to control. In kind it is functional. In a few lines:
as §1

The inhibition in vivo is the percentage by which the read-out fell short of the control. By pIC50 is commonly meant −log10 of the IC50, conventionally taken in molar units.

For `COc1cc(NC(C)CCCNC(=O)C(F)(F)c2cc(Cl)ccc2NC(C)=O)c2ncccc2c1` (stereo not given), the inhibition in vivo at 50 mg/kg in the data set on Plasmodium gallinaceum [1] is 15%. Moreover, the CC50 at 24 h in data set [2] worked out at 13.6 µM. The Activity is 10.3% in the data set on Plasmodium gallinaceum [3]; 4.7% in the data set with Plasmodium gallinaceum [6]; 41% with Plasmodium gallinaceum [7]; 42% in the data set with Plasmodium gallinaceum [9]; 0% with Plasmodium gallinaceum [10]; 56 in the data set on Plasmodium gallinaceum [14]. In addition, the Activity with Plasmodium gallinaceum [16] came to 81.3%; with Plasmodium gallinaceum [17], 166; with Plasmodium gallinaceum [18] it was 89%; in the data set with Plasmodium gallinaceum [20] it was 95%. The viability at 24 h, 100 µM in [4] stood at 33.9%. The viability at 24 h, 50 µM in data set [5] is 56.2%. Also, the selectivity ratio in data set [8] came out at 1.6. Further, the pIC50 with Plasmodium falciparum was 5.08. The inhibition result in the data set on J774.A1 [11] and in the data set on J774.A1 [12] was “Dose-dependent effect” throughout. For the same compound, in data set [13], the viability at 24 h, 12.5 µM stood at 100%. Moreover, in [15], the viability at 24 h, 25 µM is 96.8%. The inhibition in vivo at 25 mg/kg in the data set on Plasmodium gallinaceum [19] was determined as 5%.
As to `COc1cc(NC(C)CCCN)c2ncccc2c1` (stereo not given) [PRIMAQUINE], the CC50 at 24 h in data set [2] is 483 µM. Further, the Activity in the data set on Plasmodium gallinaceum [21] is 41; in the data set with Plasmodium gallinaceum [22], 100%; in the data set with Plasmodium gallinaceum [23], 7%; in the data set with Plasmodium gallinaceum [24], 85%; in the data set with Plasmodium gallinaceum [25], 45%. Besides, the selectivity ratio in data set [8] came to 255. For the same compound, the pIC50 with Plasmodium falciparum was 5.72. The inhibition in vivo at 15 mg/kg with Plasmodium gallinaceum [26] worked out at 100%.
